Measurements from paper PMC8553517 (ACS infectious diseases, 2021).
Values joined by “and” are separate entries in the source; they are usually repeats but may differ in a detail not shown here. Equal entries are not always repeated.

Experiments:
[1] = system: HepG2 cells; experiment: HepG2 toxicity assay; assay type: cell-based
[2] = system: intracellular L. donovani; experiment: L. donovani-infected macrophage assay; assay type: cell-based, Leishmania donovani; details: Leishmania donovani, Macrophage, read-out: IC50 against L. donovani
[3] = molecular target: recombinant L. donovani CYP51 (Leishmania donovani, UniProt A0A3S7WRS7); experiment: Fluorescence-based L. donovani CYP51 inhibition assay; assay type: biochemical
[4] = system: L. donovani-infected female BALB/c mice; experiment: Murine visceral leishmaniasis model; assay type: in vivo; details: three days after final dose
Summary of the method: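 Female BALB/c mice infected with L. donovani; groups of four. Dosing by oral gavage for 5 consecutive days, starting one week post-infection. Test compound was given at 75 or 37.5 mg/kg/day in 50% PEG400/50% water. Reference drug miltefosine was given at 10 mg/kg/day in water. The vehicle control group received PEG-400. Liver parasitemia was determined three days after the final dose, reported as percent reduction (mean ± S.E.M.).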

[5] = system: L. donovani CYP51; experiment: L. donovani CYP51 ligand binding spectra; set-up: species or system Leishmania donovani; details: titration of CYP51; absorbance maximum 431 nm, minimum 412–413 nm
Summary of the method: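 Purified N-terminally truncated L. donovani CYP51 (CYP51-32c, His-tagged; purity by SDS-PAGE/anti-His Western blot, CO-difference spectra) at 0.5 µM, titrated in 30 mM potassium phosphate pH 7.4 with 0.1 mM EDTA and 20% glycerol. […], and sample-minus-reference difference spectra were recorded.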

[6] = molecular target: recombinant human CYP3A4 (Homo sapiens, UniProt P08684); experiment: Inhibition of recombinant human CYP3A4; assay type: in vitro ADME
Sequence of recombinant human CYP3A4 (P08684 whole entry): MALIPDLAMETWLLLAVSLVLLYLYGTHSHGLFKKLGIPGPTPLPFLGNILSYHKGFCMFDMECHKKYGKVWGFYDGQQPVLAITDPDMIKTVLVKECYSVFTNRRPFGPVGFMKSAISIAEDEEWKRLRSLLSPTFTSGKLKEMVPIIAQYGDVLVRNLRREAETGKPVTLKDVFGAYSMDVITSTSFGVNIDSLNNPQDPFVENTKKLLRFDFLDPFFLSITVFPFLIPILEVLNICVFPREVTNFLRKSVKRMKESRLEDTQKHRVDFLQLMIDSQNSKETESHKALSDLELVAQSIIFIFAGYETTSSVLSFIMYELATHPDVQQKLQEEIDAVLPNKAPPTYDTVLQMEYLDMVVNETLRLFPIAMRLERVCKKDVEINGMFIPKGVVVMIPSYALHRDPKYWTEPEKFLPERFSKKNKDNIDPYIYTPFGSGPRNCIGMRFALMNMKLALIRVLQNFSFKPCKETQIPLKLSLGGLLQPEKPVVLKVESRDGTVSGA

[7] = system: J774 macrophages; experiment: J774 macrophage toxicity assay; assay type: cell-based, mouse

`CC(C)Oc1cc(OCCCCCCCCn2ccnc2)ccc1NC(=N)c1ccccn1` [Compound 24c, N-(4-((8-(1H-imidazol-1-yl)octyl)oxy)-2-isopropoxyphenyl) picolinimidamide] was tested, and the “Selectivity index (IC50 vs. mammalian cell line/IC50 vs. L. donovani)” value ([1]; HepG2 cells vs. intracellular L. donovani) was 23, the IC50 ([1]; Homo sapiens, HepG2, 72 h, read-out: IC50 against HepG2) was 12000 ± 2000 nM and the IC50 [2] was 530 ± 50 nM. The IC50 [3] was 330 ± 10 nM, the “Reduction in liver parasitemia” value ([4]; 37.5 mg/kg/day × 5 p.o.) was 17 ± 5% and the “Reduction in liver parasitemia” value ([4]; 75 mg/kg/day × 5 p.o., mean ± S.E.M.) was 33% and 33 ± 7%. The “CYP51 binding spectrum type” value [5] was “typical Type II binding spectra”, the IC50 [6] was 80 ± 9 nM and the “Selectivity index (IC50 vs. mammalian cell line/IC50 vs. L. donovani)” value ([7]; J774 macrophages vs. intracellular L. donovani) was 13. The IC50 ([7]; Mus musculus, J774, read-out: IC50 against J774 macrophages) was 6800 ± 200 nM.
